From paper PMC3600638 (Biomaterials, 2013)
Counter-ions that a name gives are not always drawn.

Legend:
[1] = test system: BxPC-3 subcutaneous tumors; experiment: Tumor growth inhibition study; type: in vivo, nude mice; settings: BxPC-3 xenograft, 4 IV injections every other day, 7.5 μmol/Kg
In short: (§1)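 Female nude mice, 6–8 weeks old, inoculated s.c. with 5×10⁶ cells. Dosing began day 12 at 150–200 mm³ tumor volume, mice randomised into 6 groups (n=5). IV injections every other day ×4 at 7.5 μmol/Kg. Calipers every other day, V = 0.5×W²×L; body weight recorded every other day; mice euthanised when a tumor reached 20 mm.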

BxPC-3 xenografts [2] = experiment: In vivo caspase-3/7 activation in tumors; parameters: species or system nude mice; settings: 3 daily IV injections, 7.5 μmol/Kg, 24 h after last injection
In short: (§2)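 Female nude mice, 6–8 weeks old, with s.c. right-flank xenografts (5×10⁶ cells in PBS), n=3. Three daily IV doses of 7.5 μmol/Kg; tumors taken 24 h after the last dose. Tissue homogenised and sonicated in RIPA with protease inhibitors, spun 14,000 rpm for 10 min at 4°C. 40 μg protein (BCA) assayed with a caspase-3/7 kit.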

BxPC-3 xenografts [3] = experiment: Western blot of tumor lysates; type: in vivo, nude mice; settings: 3 daily IV injections
In short: (§3)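 Tumors from xenograft-bearing nude mice harvested 24 h after three daily IV injections; RIPA lysates prepared. 40 μg protein per lane on 4–12% SDS-PAGE, transferred to PVDF, blocked 1 h in 5% milk. Mouse monoclonal PARP-1 and rabbit polyclonal cyclin D1 antibodies (1:500) overnight at 4°C. β-actin (1:4000) as loading control; secondaries 1:4000 for 1 h; ECL detection.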

H460 cells [4] = experiment: In vitro caspase-3/7 activation; type: cell-based, human; settings: 1.8 μM, 48 h
In short: (§4)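 H460 or BxPC-3 cells grown in RPMI-1640 with 10% FBS at 37°C and 5% CO₂. 2×10⁵ cells per well in 6-well plates, exposed to 1.8 μM test compound for 48 h. Lysed in RIPA buffer with protease inhibitors, protein measured by BCA, and 40 μg protein assayed with a commercial caspase-3/7 activity kit.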

H460 cells [5] = experiment: In vitro cell viability; type: cell-based, human; settings: 48 h, MTT
In short: (§5)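 Cells seeded at 1×10⁴ per well in 96-well plates. A range of test compound concentrations was added at 30% confluence, then 48 h at 37°C. MTT at 0.5 mg/mL final for 4 h at 37°C, formazan dissolved in DMSO, A570 read. Viability expressed as % of untreated cells; IC50 derived; mean ± S.D., n=3.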

BxPC-3 cells [6] = experiment: In vitro caspase-3/7 activation; type: cell-based, human; settings: 1.8 μM, 48 h
In short: as §4

H460 subcutaneous tumors = experiment: Tumor growth inhibition study; type: in vivo, nude mice; settings: H460 xenograft, 4 IV injections every other day, 7.5 μmol/Kg
In short: as §1

H460 xenografts [7] = experiment: Western blot of tumor lysates; type: in vivo, nude mice; settings: 3 daily IV injections
In short: as §3

Pharmacokinetic profile = type: in vivo, nude mice; settings: IV bolus, H460 xenograft model
In short: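 Nanoparticles co-loaded with trace ³H-CTP as a marker of entrapped drug, given as an IV bolus to nude mice bearing H460 tumors. 30 μL blood drawn from the orbital venous plexus at 20 min, 1, 2, 4, 8 and 24 h, bleached with 30% H₂O₂ and counted by liquid scintillation. %ID in blood calculated with the initial value set at 100%; PK parameters from a non-compartmental fit.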

H460 xenografts [8] = experiment: In vivo caspase-3/7 activation in tumors; parameters: species or system nude mice; settings: 3 daily IV injections, 7.5 μmol/Kg, 24 h after last injection
In short: as §2

BxPC-3 cells [9] = experiment: In vitro cell viability; type: cell-based, human; settings: 48 h, MTT
In short: as §5

H460 cells [10] = experiment: In vitro cellular uptake of NBD-labeled LCPs; type: cell-based, human; settings: pre-incubation with 50 μM haloperidol for 1 h

| Compound | tumor growth inhibition [1] | caspase-3/7 activity in tumors (BxPC-3 xenografts [2]) | cleaved PARP in tumors (BxPC-3 xenografts [3]) | in vitro caspase-3/7 activity (H460 cells [4]) | cell viability (H460 cells [5]) | in vitro caspase-3/7 activity (BxPC-3 cells [6]) | tumor growth inhibition (H460 subcutaneous tumors) | cleaved PARP in tumors (H460 xenografts [7]) | AUMC (Pharmacokinetic profile) | caspase-3/7 activity in tumors (H460 xenografts [8]) | cell viability (BxPC-3 cells [9]) | effect on cellular uptake of AA-modified LCP (H460 cells [10]) |
| --- | --- | --- | --- | --- | --- | --- | --- | --- | --- | --- | --- | --- |
| Nc1ccn([C@@H]2O[C@H](COP(=O)(O)OP(=O)(O)OP(=O)(O)O)[C@@H](O)C2(F)F)c(=O)n1 [GTP, Gemcitabine triphosphate tris(triethylammonium) salt] | limited therapeutic effects | did not elicit caspase activity in vivo | did not induce PARP elevation | significantly higher than the control | decreased the cell viability | significantly higher than the control | limited therapeutic effects | did not induce PARP elevation | 25.34 h^2·% | did not elicit caspase activity in vivo | decreased the cell viability |  |
| Nc1ccn([C@@H]2O[C@H](CO)[C@@H](O)C2(F)F)c(=O)n1 [Gem, 2′, 2′-difluoro 2′-deoxycytidine] | limited therapeutic effects | did not elicit caspase activity in vivo | did not induce PARP elevation | significantly higher than the control | decreased the cell viability | significantly higher than the control | limited therapeutic effects | did not induce PARP elevation |  | did not elicit caspase activity in vivo | decreased the cell viability |  |
| O=C(CCCN1CCC(O)(c2ccc(Cl)cc2)CC1)c1ccc(F)cc1 [haloperidol] |  |  |  |  |  |  |  |  |  |  |  | significantly reduced the cellular uptake of AA-modified LCP |
